According to publication PMC3669693 (Journal of neuroimmune pharmacology : the official journal …, 2012):
Several values for one entry are separate records, joined by “and”; a condition that tells them apart may be missing. Identical values can stand only once. Like-named read-outs stand apart in the source and are kept apart here.

Assays:
GPR55 [1] = target: T1, GPR55 (Homo sapiens, UniProt Q9Y2T6); details: cited from earlier work
[2] = system: HA-GPR55E/βarr2-GFP U2OS cells; assay: LDH cytotoxicity assay; assay type: cell-based; details: for toxicity to the cells (released LDH): at concentrations employed in this study (10 and 30 μM)
GPR55 [3] = target: T1, GPR55; assay: GPR55 internalization assay, immunocytochemistry; assay type: cell-based; details: for effect on GPR55 internalization induced by ML184, ML185, ML186: 10 μM pre-incubation, agonist 5 μM of each ML compound; for effect on LPI-induced GPR55 internalization / effect on SR141716A-induced GPR55 internalization / GPR55 receptor localization, compound alone: 10 μM; for effect on LPI-induced GPR55 internalization / effect on SR141716A-induced GPR55 internalization: 15 min pre-incubation; for effect on LPI-induced GPR55 internalization: agonist 3 μM LPI; for effect on SR141716A-induced GPR55 internalization: agonist 30 μM SR141716A; for GPR55 receptor localization, compound alone: no agonist; for GPR55 receptor internalization, compound alone: 40 min, RT
GPR55 [4] = target: T1, GPR55; assay: β-arrestin assessment of GPR55 activation; assay type: cell-based; details: for maximal inhibition of LPI response / effect of low concentrations on LPI-mediated βarr2-GFP recruitment: agonist 3 μM LPI; for maximal inhibition of LPI response / maximal inhibition of SR141716A response: normalized to agonist response; for recruitment of βarr2-GFP by compound alone: no agonist, AEA 0.1–30 μM
Procedure, shortened: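 U2OS cells stably co-expressing HA-GPR55E and βarr2-GFP were seeded on glass coverslips, kept overnight at 37°C/5% CO2 and assayed in HBSS. Test compound (0.01–30 μM) was pre-incubated 15 min, then co-incubated 40 min RT with 3 μM LPI or 30 μM SR141716A. Fixation: 4% paraformaldehyde, 25 min. Imaging: 488 nm, 40X oil. Fluorescent pit counts were normalized to agonist response (100%), with sigmoidal fits for IC50. Three experiments in duplicate.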

GPR55 [5] = target: T1, GPR55; details: read-out: EC50, agonist at GPR55 (βarr2-GFP distribution); previous study; ref Kapur et al. 2009; cited from earlier work
GPR55 [6] = target: T1, GPR55; details: read-out: agonist potency at GPR55; ref Ryberg et al., 2007; cited from earlier work
CB1 = details: read-out: agonist potency at CB1; ref Ryberg et al., 2007; cited from earlier work
CB2 receptor = details: ref Porter et al., 2002; cited from earlier work
CB1 receptor = details: ref Porter et al., 2002; cited from earlier work
CB2 = details: read-out: agonist potency at CB2; ref Ryberg et al., 2007; cited from earlier work
[7] = 10 μM + 3 μM LPI, % of total LDH activity
[8] = 10 μM + 30 μM SR141716A, % of total LDH activity
[9] = 10 μM alone, % of total LDH activity (1% Triton X-100)
[10] = 30 μM + 3 μM LPI, % of total LDH activity
[11] = 30 μM + 30 μM SR141716A, % of total LDH activity
[12] = 30 μM alone, % of total LDH activity (1% Triton X-100)

T1 sequence (Q9Y2T6 1-292 limits assumed): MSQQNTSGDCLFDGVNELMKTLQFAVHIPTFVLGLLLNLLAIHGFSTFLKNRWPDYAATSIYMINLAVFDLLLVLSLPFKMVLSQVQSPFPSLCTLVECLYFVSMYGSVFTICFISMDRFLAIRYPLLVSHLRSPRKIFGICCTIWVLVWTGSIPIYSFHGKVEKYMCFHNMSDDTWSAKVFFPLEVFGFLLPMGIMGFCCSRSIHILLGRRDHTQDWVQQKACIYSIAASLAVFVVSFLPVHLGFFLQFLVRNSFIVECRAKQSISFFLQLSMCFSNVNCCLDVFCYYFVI

With `CCCCC/C=C\C/C=C\C/C=C\C/C=C\CCCC(=O)NCCO` [AEA, N-arachidonyl ethanolamine] as the compound, how does the “activation of GPR55” value (GPR55 [1]; previous findings of the laboratory, ref Kapur et al., 2009) read?
Its value is “did not activate GPR55”.

What about the “Cell death, %” value [2, 7] of the same compound?
Its value is 6.12%.

And the “Cell death, %” value [2, 8]?
The value was 6.79%.

And the “Cell death, %” value [2, 9]?
The value was 5.90%.

And the “Cell death, %” value [2, 10]?
The value was 5.86%.

What about the “Cell death, %” value [2, 11] of the same compound?
The value was 8.02%.

What about the “Cell death, %” value [2, 12] of the same compound?
Its value is 5.93%.

And the “toxicity to the cells (released LDH)” value [2]?
The value was “neither AEA nor virodhamine are toxic”.

And the “effect on GPR55 internalization induced by ML184, ML185, ML186” value (GPR55 [3])?
Its value is “largely attenuated”.

What about the “effect on LPI-induced GPR55 internalization” value (GPR55 [3]) of the same compound?
The value was “markedly decreased receptor internalization”.

What about the “effect on SR141716A-induced GPR55 internalization” value (GPR55 [3]) of the same compound?
The value was “markedly decreased receptor internalization”.

And the “GPR55 receptor localization, compound alone” value (GPR55 [3])?
Its value is “membrane bound receptors”.

What about the IC50 (GPR55 [4]) of the same compound?
Its IC50 is 5910 nM and 12000 nM.

What about the “maximal inhibition of LPI response” value (GPR55 [4]) of the same compound?
Its value is 20%.

What about the “maximal inhibition of SR141716A response” value (GPR55 [4]; agonist 30 μM SR141716A) of the same compound?
The value was 65%.

What about the “recruitment of βarr2-GFP by compound alone” value (GPR55 [4]) of the same compound?
The value was “did not result in recruitment of βarr2-GFP”.

And the “effect of low concentrations on LPI-mediated βarr2-GFP recruitment” value (GPR55 [4]; low concentrations)?
The value was “enhanced the recruitment”.

With `CCCCCCC(C)(C)c1ccc([C@@H]2C[C@H](O)CC[C@H]2CCCO)c(O)c1` [CP55,940] as the compound, how does the “type of activity at GPR55” value (GPR55 [1]; ref Henstridge et al. 2009, Kapur et al. 2009, Pineiro et al. 2011) read?
The value was “antagonist/partial agonist”.

Which “GPR55 receptor internalization, compound alone” value (“GPR55 receptor internalization” for short) (GPR55 [3]; 5 μM) does the source give for `Cc1cccc(N2CCN(C(=O)c3cc(S(=O)(=O)N(C)C)ccc3N3CCCC3)CC2)c1C` [ML184, 3-[4-(2,3-dimethylphenyl)piperazine-1-carbonyl]-N,N-dimethyl-4-pyrrolidin-1-ylbenzenesulfonamide] here?
Its value is “resulted in receptor internalization”.

With `COc1ccc(-c2csc(NC(=O)CSc3nnc4c(C)cc5ccccc5n34)n2)cc1` [ML185, N-[4-(4-methoxyphenyl)-1,3-thiazol-2-yl]-2-[(4-methyl-[1,2,4]triazolo[4,3-a]quinolin-1-yl)sulfanyl]acetamide] as the compound, how does the “GPR55 receptor internalization” value (GPR55 [3]; 5 μM) read?
The value was “resulted in receptor internalization”.

For `COc1ccc(S(=O)(=O)N2CCOCC2)cc1NC(=O)c1cc2c(s1)CCCC2` [ML186, N-(2-methoxy-5-morpholin-4-ylsulfonylphenyl)-4,5,6,7-tetrahydro-1-benzothiophene-2-carboxamide], which “GPR55 receptor internalization” value (GPR55 [3]; 5 μM) is on record?
Its value is “resulted in receptor internalization”.

With `Cc1c(C(=O)NN2CCCCC2)nn(-c2ccc(Cl)cc2Cl)c1-c1ccc(Cl)cc1` [SR141716A, N-(piperidin-1-yl)-5-(4-chlorophenyl)-1-(2,4-dichlorophenyl)-4-methyl-1H-pyrazole-3-carboxamide] as the compound, how does the EC50 (GPR55 [5]) read?
Its EC50 is 3900 nM.

What about the “Cell death, %” value [2, 12] of the same compound?
Its value is 7.12%.

And the “GPR55 receptor internalization” value (GPR55 [3]; 30 μM)?
The value was “loss of membrane staining and the appearance of cytosolic fluorescent aggregates corresponding to internalized receptors”.

Which EC50 (GPR55 [6]) does the source give for `CCCCC/C=C\C/C=C\C/C=C\C/C=C\CCCC(=O)OCCN` [virodhamine, O-arachidonoyl ethanolamine] here?
Its EC50 is 12 nM.

What about the EC50 (CB1) of the same compound?
The EC50 was 2900 nM.

What about the “type of activity at the CB2 receptor” value (CB2 receptor) of the same compound?
Its value is “full agonist”.

And the “type of activity at the CB1 receptor” value (CB1 receptor)?
Its value is “partial agonist/antagonist”.

And the EC50 (CB2)?
Its EC50 is 381 nM.

And the “Cell death, %” value [2, 7]?
Its value is 6.94%.

And the “Cell death, %” value [2, 8]?
Its value is 6.44%.

And the “Cell death, %” value [2, 9]?
Its value is 7.27%.

What about the “Cell death, %” value [2, 10] of the same compound?
Its value is 8.73%.

What about the “Cell death, %” value [2, 11] of the same compound?
Its value is 6.93%.

And the “Cell death, %” value [2, 12]?
Its value is 8.08%.

And the “toxicity to the cells (released LDH)” value [2]?
The value was “neither AEA nor virodhamine are toxic”.

What about the “effect on GPR55 internalization induced by ML184, ML185, ML186” value (GPR55 [3]) of the same compound?
Its value is “largely attenuated”.

And the “effect on LPI-induced GPR55 internalization” value (GPR55 [3])?
Its value is “strikingly decreased receptor internalization”.

And the “effect on SR141716A-induced GPR55 internalization” value (GPR55 [3])?
Its value is “strikingly decreased receptor internalization”.

And the “GPR55 receptor localization, compound alone” value (GPR55 [3])?
Its value is “receptors were localized to the membrane”.

What about the “maximal inhibition of LPI response” value (GPR55 [4]) of the same compound?
The value was 46%.

And the “maximal inhibition of SR141716A response” value (GPR55 [4]; agonist 30 μM SR141716A)?
The value was 68%.

And the “recruitment of βarr2-GFP by compound alone” value (GPR55 [4])?
Its value is “weak recruitment of βarr2-GFP”.

And the “effect of low concentrations on LPI-mediated βarr2-GFP recruitment” value (GPR55 [4]; low concentrations)?
The value was “enhanced the recruitment”.

What about the “effect of low concentrations on SR141716A-mediated βarr2-GFP recruitment” value (GPR55 [4]; low concentrations, agonist 30 μM SR141716A) of the same compound?
The value was “enhanced the recruitment”.

Which results are given for lysophosphatidylinositol [LPI]?
EC50 (GPR55 [5]): 1200 nM; Cell death, % ([2]; 3 μM alone, % of total LDH activity (1% Triton X-100)): 7.08%; GPR55 receptor internalization, compound alone (GPR55 [3]; 3 μM): loss of membrane staining and the appearance of cytosolic fluorescent aggregates corresponding to internalized receptors
